Key:
[1] = Biodistribution in large intestine of PSMA expressing human PC3 PIP and PSMA deficient human PC3 flu cells xenografted SCID mouse at 2 uCi, iv after 60 mins; format: ADME, organism-based; details: in vivo, 1 h
Method in brief: (§1)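 Male SCID mice carried subcutaneous PSMA+ PC-3 PIP (left shoulder) and PC-3 flu (right shoulder) xenografts, 1-5 × 10^6 cells in HBSS, and were used at 3-5 mm tumor diameter. Tail-vein injection of 2 µCi radioligand; four mice per time point, killed by cervical dislocation. %ID/g from a standard dilution of the dose, decay-corrected, mean ± SD; PIP tumor:organ ratios.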

[2] = Biodistribution in PC3 flu tumor of PSMA expressing human PC3 PIP and PSMA deficient human PC3 flu cells xenografted SCID mouse at 2 uCi, iv after 60 mins; format: ADME, organism-based; details: in vivo, 1 h; method in brief: as §1
[3] = Biodistribution in PC3 flu tumor of PSMA expressing human PC3 PIP and PSMA deficient human PC3 flu cells xenografted SCID mouse at 2 uCi, iv after 30 mins; format: ADME, organism-based; details: in vivo, 0.5 h; method in brief: as §1
[4] = biological target: T1, Glutamate carboxypeptidase 2 (Homo sapiens, UniProt Q04609); assay: Inhibition of PSMA in human LNCaP cell extract using [3H]NAAG by radiometric assay; format: cell-free
T1 sequence (Q04609 whole entry): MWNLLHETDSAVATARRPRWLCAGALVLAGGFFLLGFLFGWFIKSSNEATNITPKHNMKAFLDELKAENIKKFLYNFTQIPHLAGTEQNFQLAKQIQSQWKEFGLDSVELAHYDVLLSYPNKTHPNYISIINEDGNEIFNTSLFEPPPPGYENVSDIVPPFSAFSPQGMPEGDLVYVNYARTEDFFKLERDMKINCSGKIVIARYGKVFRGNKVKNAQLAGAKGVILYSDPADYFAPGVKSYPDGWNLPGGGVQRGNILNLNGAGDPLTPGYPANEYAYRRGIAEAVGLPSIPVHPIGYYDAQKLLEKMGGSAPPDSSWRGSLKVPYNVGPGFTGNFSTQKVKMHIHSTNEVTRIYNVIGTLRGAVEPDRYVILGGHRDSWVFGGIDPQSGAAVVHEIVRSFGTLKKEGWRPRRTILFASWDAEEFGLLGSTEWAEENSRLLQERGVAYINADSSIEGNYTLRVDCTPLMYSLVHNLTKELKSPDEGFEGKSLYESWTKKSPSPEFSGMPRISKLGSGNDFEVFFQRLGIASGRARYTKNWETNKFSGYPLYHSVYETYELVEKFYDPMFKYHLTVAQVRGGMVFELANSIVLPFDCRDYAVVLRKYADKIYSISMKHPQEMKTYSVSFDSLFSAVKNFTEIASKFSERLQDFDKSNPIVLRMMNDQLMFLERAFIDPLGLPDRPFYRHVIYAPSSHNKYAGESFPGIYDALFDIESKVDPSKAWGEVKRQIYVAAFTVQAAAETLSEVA

[5] = biological target: T1, Glutamate carboxypeptidase 2; assay: Inhibition of PSMA in human LNCaP cell extract using [3H]NAAG by fluorescence-based assay; format: cell-free
[6] = Biodistribution in large intestine of PSMA expressing human PC3 PIP and PSMA deficient human PC3 flu cells xenografted SCID mouse at 2 uCi, iv after 5 hrs; format: ADME, organism-based; details: in vivo; method in brief: as §1
[7] = Biodistribution in small intestine of PSMA expressing human PC3 PIP and PSMA deficient human PC3 flu cells xenografted SCID mouse at 2 uCi, iv after 30 mins; format: ADME, organism-based; details: in vivo, 0.5 h; method in brief: as §1
[8] = Biodistribution in small intestine of PSMA expressing human PC3 PIP and PSMA deficient human PC3 flu cells xenografted SCID mouse at 2 uCi, iv after 5 hrs; format: ADME, organism-based; details: in vivo; method in brief: as §1
[9] = Biodistribution in small intestine of PSMA expressing human PC3 PIP and PSMA deficient human PC3 flu cells xenografted SCID mouse at 2 uCi, iv after 60 mins; format: ADME, organism-based; details: in vivo, 1 h; method in brief: as §1
[10] = Biodistribution in PC3 flu tumor of PSMA expressing human PC3 PIP and PSMA deficient human PC3 flu cells xenografted SCID mouse at 2 uCi, iv after 2 hrs; format: ADME, organism-based; details: in vivo; method in brief: as §1
[11] = Biodistribution in small intestine of PSMA expressing human PC3 PIP and PSMA deficient human PC3 flu cells xenografted SCID mouse at 2 uCi, iv after 2 hrs; format: ADME, organism-based; details: in vivo; method in brief: as §1
[12] = Biodistribution in PC3 PIP tumor of PSMA expressing human PC3 PIP and PSMA deficient human PC3 flu cells xenografted SCID mouse at 2 uCi, iv after 30 mins; format: ADME, organism-based; details: in vivo, 0.5 h; method in brief: as §1
[13] = Biodistribution in PC3 flu tumor of PSMA expressing human PC3 PIP and PSMA deficient human PC3 flu cells xenografted SCID mouse at 2 uCi, iv after 5 hrs; format: ADME, organism-based; details: in vivo; method in brief: as §1
[14] = Biodistribution in large intestine of PSMA expressing human PC3 PIP and PSMA deficient human PC3 flu cells xenografted SCID mouse at 2 uCi, iv after 30 mins; format: ADME, organism-based; details: in vivo, 0.5 h; method in brief: as §1
[15] = Biodistribution in large intestine of PSMA expressing human PC3 PIP and PSMA deficient human PC3 flu cells xenografted SCID mouse at 2 uCi, iv after 2 hrs; format: ADME, organism-based; details: in vivo; method in brief: as §1

| Structure (SMILES) | Drug uptake [1] | Drug uptake [2] | Drug uptake [3] | Ki [4] | Ki [5] | Drug uptake [6] | Drug uptake [7] | Drug uptake [8] | Drug uptake [9] | Drug uptake [10] | Drug uptake [11] | Drug uptake [12] | Drug uptake [13] | Drug uptake [14] | Drug uptake [15] |
| --- | --- | --- | --- | --- | --- | --- | --- | --- | --- | --- | --- | --- | --- | --- | --- |
| O=C(O)CC[C@H](NC(=O)N[C@@H](CCCCNC(=O)c1cncc([125I])c1)C(=O)O)C(=O)O | 0.6 % ID/g | 0.6 % ID/g | 0.8 % ID/g | – | – | – | – | – | – | – | – | – | – | – | – |
| O=C(O)CC[C@H](NC(=O)N[C@@H](CCCCNC(=O)c1ccc(F)cc1)C(=O)O)C(=O)O | – | – | – | 0.256 nM | 0.194 nM | – | – | – | – | – | – | – | – | – | – |
| O=C(O)CC[C@H](NC(=O)N[C@@H](CCCCNC(=O)c1ccc([125I])cc1)C(=O)O)C(=O)O | 1 % ID/g | 1.2 % ID/g | 1.8 % ID/g | – | – | 0.7 % ID/g | 4.9 % ID/g | 1.5 % ID/g | 3.8 % ID/g | 0.7 % ID/g | 1.5 % ID/g | 8.8 % ID/g | 0.6 % ID/g | 1.4 % ID/g | 0.6 % ID/g |

Source: ChEMBL document CHEMBL1151761, “Radiohalogenated prostate-specific membrane antigen (PSMA)-based ureas as imaging agents for prostate cancer” (J Med Chem, 2008)
